Drawing on PubChem BioAssay AID493091 (Sanford-Burnham Center for Chemical Genomics, 2011), this text covers inhibition for 94 molecules.

The structures appear in SMILES notation. Hit rate of the full screen: of about 340,000 compounds, about 3,000 (0.88%) were called active.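 The calls were made as follows: active = inhibition above about 50% at 20 µM (limit read from the data); inactive = the rest.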 Only a selection was taken, and actives are over-represented in it overall.

Sequence of Carboxy-terminal domain RNA polymerase II polypeptide A small phosphatase 1 (Homo sapiens) (Q9GZU7 76-261 limits assumed): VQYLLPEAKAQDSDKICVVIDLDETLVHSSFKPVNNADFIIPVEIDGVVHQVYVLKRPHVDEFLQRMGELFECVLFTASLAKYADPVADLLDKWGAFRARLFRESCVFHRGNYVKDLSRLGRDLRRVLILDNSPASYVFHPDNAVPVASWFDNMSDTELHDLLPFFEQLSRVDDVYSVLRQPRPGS

The test has as its target Carboxy-terminal domain RNA polymerase II polypeptide A small phosphatase 1 (Homo sapiens) (UniProt Q9GZU7). Nature of the test: inhibition of human SCP1 dephosphorylation activity – biochemical, colorimetric, uHTS, primary screen (AID 493091).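 Also: plate controls were DMSO wells with enzyme for no effect and wells lacking enzyme for full effect.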 Particulars: Recombinant Scp1, phosphopeptide, malachite green phosphate absorbance; at 20 µM; hits give high values. The method in brief:
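assay system = SCP-1 phosphatase catalytic domain, residues 76-261 | buffer or medium = 50 mM Tris acetate pH 5.5, 0.005% Tween-20, 10 mM MgCl2 | incubation = enzyme reaction 45 min at room temperature, colour 5 min, stabilisation 30 min | signal = Phosphate-binding colour reagent, absorbance read at 630 nm | measure = % inhibition at 20 µM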
Usually inhibition stands for the drop in the measured response relative to a control, in per cent. In the case of `CSc1nnc(SCc2nc3sc(C(=O)O)c(C)c3c(=O)[nH]2)s1`, the inhibition is 74% (active). The same measure for `O=C(c1ccc(F)cc1)N1CCCC(C(=O)N2CCCCC2)C1` (centres undefined): -6.52% (inactive); for `CC(C)NC(=O)NC(=O)COC(=O)c1ccc(NC(=O)CC#N)cc1`: -2.24% (inactive); for `CC(=O)c1ccc(NC(=O)CSc2nc3ccccc3c(=O)n2CCCN2CCOCC2)cc1`: -7.5% (inactive). Turning to `CSc1ccc(C#N)cc1NC(=O)c1cccc(Cl)c1`, the inhibition is -21.5% (inactive). Turning to `CCOC(=O)N1CCN(c2c(NCCN3CCN(c4ccccc4F)CC3)c(=O)c2=O)CC1`, the inhibition is -8.45% (inactive). The same measure for `Cc1c([N+](=O)[O-])c(N)nn1C`: 51% (active). The same measure for `Cc1ccccc1C(=O)NCC(c1ccco1)N1CCc2ccccc21` (centres undefined): 3.6% (inactive); for `Cc1ccc(N=Cc2c(O)n(-c3nccs3)c(=O)c3ccccc23)c(C)c1`: 51.3% (active); for `COc1cc(/C=C2/C(=O)NN(c3cccc(Cl)c3)C2=O)cc(Br)c1O`: 2.98% (inactive).

As for `CCCc1cc(=O)[nH]c(SCC(=O)Nc2ccc(C(=O)Nc3ccccc3OC)cc2)n1`, the inhibition was -2.71% (inactive). As for `CCCCOC(=O)c1ccc(N2C(=O)CC(N3CCN(C/C=C/c4ccccc4)CC3)C2=O)cc1` (centres undefined), the figure is -2.23% (inactive).

`COc1ccc(/C=C/CN2CCCC(C(=O)c3cc(F)ccc3F)C2)cc1` (centres undefined): the inhibition is -4.6% (inactive). The same measure for `CCOC(=O)C1CCCN(C(=O)CN(c2ccc(OC)cc2)S(=O)(=O)c2c(C)noc2C)C1` (centres undefined): 57.4% (active); for `CNC1(c2nnnn2-c2c(C)cccc2C)CCOC(C)(C)C1` (centres undefined): -10.7% (inactive).

In the case of `Cc1nnc(SCC(=O)Nc2ccc(S(=O)(=O)Nc3ccc(Cl)nn3)cc2)s1`, the inhibition is 79.2% (active). As for `CN(C)CCCN(C(=O)c1ccc(S(=O)(=O)N2CCCCCC2)cc1)c1nc2ccc(Br)cc2s1`, the figure is 11.7% (inactive); as for `C=CCOc1c2ccc(C(=O)N(CC)c3ccc(OC)cc3)cc2nn1C`, -2.27% (inactive); as for `Cc1c(OC(C)C(=O)N[C@@H](Cc2ccccc2)C(=O)O)ccc2c3c(c(=O)oc12)CCCC3` (some centres undefined), 4.1% (inactive). For the molecule `Cc1[nH]c2ccccc2c1/C=N/NC(=O)CNC(=O)c1ccc2c(c1)OCO2`, the inhibition was -5.09% (inactive). Consider `CCOC(=O)C1=C(C)c2ccccc2OC1(C)C(=O)OCC` (centres undefined), for which the inhibition is 70.1% (active). The same measure for `Clc1ccc(Cn2ncc3c(NCc4cccnc4)ncnc32)cc1`: 2.57% (inactive). For `Cc1ccc(C(=O)OCC(=O)NCc2ccc3c(c2)OCO3)s1`, the inhibition was -4.92% (inactive). On to `CC1(C)CC(CNCCC(c2ccc(F)cc2)c2ccco2)CCO1` (centres undefined), for which the inhibition is -5.21% (inactive). The same measure for `Cc1ccc(S(=O)(=O)/N=S(\C)C(C)C)cc1` (centres undefined): -1% (inactive). The same measure for `Cc1ccc(S(=O)(=O)NCC(=O)N2CCOCCOCCOCCOCC2)cc1`: -7.08% (inactive); for `CCCc1nc2c(c(=O)c3ccccc3n2C)c(=O)n1C1CCCCCC1`: 2.39% (inactive). As for `CCN(CC)c1ccc(C(=O)NNC(=O)CCc2nc3ccccc3c(=O)[nH]2)cc1`, the figure is -4.7% (inactive); as for `Cc1noc(C)c1NC(=O)Nc1ccc2c(c1)C(=O)N([C@H](C)CO)C[C@H](C)[C@@H](CN(C)C(=O)Nc1ccc(C(F)(F)F)cc1)O2`, 50.3% (active). Take `CC1CCN(C(=O)COC(=O)CCC(=O)c2cccs2)CC1`: the inhibition is 0.96% (inactive). In the case of `COc1ccc(OC)c(NC(=O)CSc2nc(-c3ccccc3)cc(=O)[nH]2)c1`, the inhibition is 81.5% (active).

For the molecule `CCc1ccc(C(=O)N2CCN(S(=O)(=O)c3sc(C(=O)O)c(C)c3C(=O)O)CC2)cc1`, the inhibition was 11.9% (inactive). As for `CCN(CC)c1ccc([N+](=O)[O-])cc1C(=O)O`, the figure is -4.84% (inactive); as for `Cc1nnc(SCc2cccc(Cl)c2)n(N)c1=O`, -7.11% (inactive); as for `COc1ccc(NC(=O)N(C)C[C@H]2Oc3ccc(NC(=O)C4CC4)cc3C(=O)N([C@H](C)CO)C[C@@H]2C)cc1`, 67.9% (active). For `C=C1c2c(Cl)ccc(O)c2C(O)=C2C(=O)[C@]3(O)C(O)=C(C(N)=O)C(=O)[C@@H](N(C)C)[C@@H]3[C@@H](O)C12` (some centres undefined), the inhibition is 65.5% (active). With `O=C(CCNC(=O)c1ccccc1)NN=Cc1ccc(Br)o1`, the inhibition was 70.2% (active).

Turning to `Cc1ccc(S(=O)(=O)CCC(=O)OCC(=O)NCCc2ccc(S(N)(=O)=O)cc2)cc1`, the inhibition is -5.47% (inactive).

Consider `CCCC(=O)Nc1ccccc1N1CCN(C(=O)c2ccccc2)CC1`, for which the inhibition was -9.5% (inactive). The same measure for `CSCCC(NS(=O)(=O)c1ccc(C)cc1)C(=O)N1CCCC1` (centres undefined): -0.76% (inactive); for `CC(NC(=O)COc1ccc(-c2ccccc2)cc1)C1CCCO1` (centres undefined): -2.02% (inactive). As for `CCN(CC)S(=O)(=O)c1cccc(-c2n[nH]c(=S)n2/N=C/c2ccc(C(=O)OC)cc2)c1`, the figure is -7.1% (inactive); as for `OC1CSc2nc3ccccc3n2C1` (centres undefined), -14.6% (inactive); as for `Cc1ccc(CCNC(=O)c2ccc3nc4ccccc4c(=O)n3c2)cc1`, 60.3% (active). The same measure for `CN(CCOc1ccccc1)C(=O)c1cc(-c2ccco2)nc2ccccc12`: 49% (inactive); for `CCSC1=C(C#N)C(=O)n2c1cc1c2CCCC1`: -1.97% (inactive).

As for `COc1ccc2oc(C(=O)NCC(Cc3ccccc3)N(C)C)c(C)c2c1` (centres undefined), the inhibition is -2.96% (inactive). As for `CCOC(=O)C1CCCN(C(=O)/C=C/c2ccc(OC)cc2)C1` (centres undefined), the figure is 0.29% (inactive); as for `Cc1cccc2sc(N(CCCN(C)C)C(=O)CCS(=O)(=O)c3ccccc3)nc12`, 5.73% (inactive); as for `CC(C)c1ccc(C(=O)NCCCc2ccccc2)cc1`, -14.7% (inactive). The same measure for `COCCNC(=O)Nc1ccc2nc(-c3ccco3)c(-c3ccco3)nc2c1`: 79.6% (active). The same measure for `CC(Sc1nn(-c2ccc(Cl)cc2)c(=S)s1)C(=O)NCC1CCCO1` (centres undefined): -9% (inactive); for `COc1cccc(CNCc2ccc3c(c2)OCO3)c1`: -9.52% (inactive); for `COc1ccc(CCNS(=O)(=O)c2cn(C)nc2C)cc1`: 0.34% (inactive). Turning to `CC(C)=CCN1CCN(Cc2cc3ccccc3[nH]2)CC1CCO` (centres undefined), the inhibition is -3.55% (inactive). The same measure for `Cc1cc(/C=C2/SC(=O)N(CC(=O)N3CCCC3)C2=O)c(C)n1C`: -10.3% (inactive). The same measure for `O=S(=O)(NC(=S)Nc1ccccc1)c1ccc(F)cc1`: -7.43% (inactive). Turning to `CC(=O)Nc1ccc(NC(=O)CSc2nnc(C3CC3)n2-c2ccccc2)cc1`, the inhibition was 3.64% (inactive). The same measure for `COc1ccc(Cl)cc1C=CC=Nc1ccc(S(N)(=O)=O)cc1`: -0.31% (inactive). As for `CC(=O)OCCC(C)C`, the figure is 12.2% (inactive); as for `Cc1cccc(NC(=O)c2cc(N3C(=O)CCC3=O)ccc2Cl)n1`, -6.1% (inactive); as for `CC1CC(=O)N(CC(=O)Nc2cccc(Cl)c2)c2ccccc2S1(=O)=O` (centres undefined), -2.39% (inactive).

On to `O=C(COc1ccc(Cl)cc1)Nc1ccccc1CO`, for which the inhibition is -5.63% (inactive). The same measure for `CCCCCN(C(=O)CCC(=O)OCC(=O)NC1CCC(C)CC1)c1c(N)n(CCCC)c(=O)[nH]c1=O` (centres undefined): 3.11% (inactive); for `N#Cc1ccccc1CN1C(=O)S/C(=C/c2cccn2-c2cccc(C(=O)O)c2)C1=O`: 70.5% (active); for `C=C1CCN([C@H](C(=O)NCc2cc(OC)c(OC)c(OC)c2)C(C)C)S(=O)(=O)c2ccccc21`: -5.59% (inactive). The same measure for `C=CCOc1ccc(/C=C/C(=O)OCC(=O)NC(C)c2ccc(F)cc2)cc1` (centres undefined): 1.27% (inactive). Take `O=C(NCCN1C(=O)S/C(=C\c2cccnc2)C1=O)c1cccc(OC(F)F)c1`: the inhibition was -7.82% (inactive). As for `CC1CC(C)CN(CCOc2cccc3ccccc23)C1` (centres undefined), the figure is -2.45% (inactive); as for `Cc1cc(C(=O)OCC(=O)NCc2ccco2)c(C)n1-c1ccccc1`, 73.1% (active). With `CCOC(=O)C1CCCN(C(=O)c2ccc(CS(=O)(=O)c3ccc(Br)cc3)o2)C1` (centres undefined), the inhibition was 5.99% (inactive). As for `CC/C(=C(/c1ccccc1)c1ccc(OCC[N+](C)(C)C)cc1)c1ccccc1`, the figure is 67.4% (active).

Consider `O=C1NC(c2ccccc2)Cc2ccncc21` (centres undefined), for which the inhibition was 5.3% (inactive).

`CCC(C)OC(=O)C(C)Oc1ccc(-c2ccccc2)cc1` (centres undefined): the inhibition was 0.19% (inactive).

Turning to `COc1ccccc1N(CC(=O)NC1CCCC1)C(=O)C1(C)CC(=O)N=C2C=CC(C)=CN21` (centres undefined), the inhibition is -2.31% (inactive).

As for `O=C(NN=Cc1ccccc1O)NN=Cc1ccccc1O`, the inhibition is 85.7% (active). As for `COc1cccc2cc(-c3cc(=O)oc4cc(C)c(O)cc34)oc12`, the figure is 58.8% (active).

As for `Cc1ccn2c(=O)nc(SCC(=O)NCc3ccc(F)cc3)nc2c1`, the inhibition is 16.3% (inactive). The same measure for `COc1ccc(CCNC(=O)COC(=O)c2cnc(Cl)c(Cl)c2)cc1`: -7.74% (inactive). The same measure for `C=CCn1cc(C(=O)NCc2ccc(Cl)cc2)c(=O)c2cc(S(=O)(=O)N(CC)CC)ccc21`: -4.15% (inactive); for `COC(=O)c1ccc(-c2c(-c3ccccc3)ncc3cc(OC)c(OC)cc23)cc1`: 66.9% (active); for `Cc1cccc(N2CCN(Cc3nc(C4CC4)no3)CC2)n1`: -8.45% (inactive). As for `O=C1C(=O)N(c2ccccc2)c2ccccc21`, the figure is -4.37% (inactive); as for `COc1ccccc1OCCCCCCN1CCN(C)CC1`, -4.32% (inactive). As to `C=Cc1ccc(C(=O)N2CCCC(CCC(=O)N3CCN(c4ccccn4)CC3)C2)cc1` (centres undefined), the inhibition is 87.9% (active). The same measure for `O=C(CCNC(=O)c1ccccc1Cl)NCc1ccco1`: 18.8% (inactive); for `Cc1nn2c3cc(N4CCOCC4)ccc3nc2c2ccccc12`: 7.49% (inactive). As for `COC(=O)C1C(=O)NCC1c1ccc(OC)cc1` (centres undefined), the figure is -1.05% (inactive); as for `CCOc1ccc(NC(=O)c2ccc(NC(=O)COC(=O)c3ccc(NC(=O)CC#N)cc3)cc2)cc1`, 85.9% (active); as for `O=C(CN1CCN(c2ccc(Cl)cc2)CC1)NCc1cccs1`, 3.78% (inactive). `CCCOc1ccc(C(=O)C(CCC(CNCC)C(=O)c2ccc(OCCC)cc2)CNCC)cc1` (centres undefined): the inhibition is 10.4% (inactive).

In the case of `COc1cc(SC)ccc1C(=O)N(Cc1ccccc1)c1ccccc1`, the inhibition is -9.22% (inactive). The same measure for `CCOc1cc(NC(=O)CCl)c(OCC)cc1NC(C)=O`: -1.31% (inactive); for `COc1ccc(OC)c(NC(=O)Cc2cccs2)c1`: 14.5% (inactive).
